Compounds with a hit are over-represented: about 2.9% of the library has one in this group of screens.
CHO-K1 Ca PAM – nonselective calcium activators in parental CHO-K1 cells, primary screen, counter-screen for M1 PAM project, cell-based, Fluo-8 calcium fluorescence, full deck, 1536-well | activation, % at 3 µM | 360,000 tested, 0.02% active | AID 602247, 2012 | ATP EC20; 0% at ATP EC20, 100% at ATP max;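 active = activation above the run cutoff, the mean activation of all test compounds plus 3 SD, cut at about 40% in these data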;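 note: peak over basal fluorescence ratio in a 140 s read after ATP addition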
CHO-K1 Ca antag – M1 antagonist counterscreen hit in parental CHO-K1 cells. ATP-induced calcium, Fluo-8 fluorescence. inhibition, % at 3 µM. 360,000 tested, 0.6% active;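 active = inhibition above a per-plate cutoff, the plate's mean sample inhibition plus 3 SD, cut at about 24% in these data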;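 note: 0% = DMSO plus EC80 ATP and 100% = DMSO alone without ATP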
CHO-K1 Ca ag – counter-screen for M1 agonists: effect in parental CHO-K1 cells; Fluo-8 calcium fluorescence; scaled to maximal ATP response, vehicle zero; activation, % at 3 µM; 360,000 tested, 0.48% active; AID 602248, 2012; in the data active = activation above about 15%;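 note: untransfected CHO-K1 host cells lacking M1 receptor as counterscreen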
OX1R antag-1 – antagonists of human orexin 1 receptor (OX1R); inhibition, % at 6.6 µM; AID 485270, 2010; OX1R-expressing cells, FRET antagonist read-out; 330,000 tested, 1.8% active; Orexin/Hypocretin receptor type 1 (Homo sapiens), O43613; in the data active = inhibition mostly above about 38%, no sharp cut-off; inactive = mostly below about 40%;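 note: 0% = agonist challenge alone and 100% = reference antagonist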
Target sequence (O43613 whole entry, looked up): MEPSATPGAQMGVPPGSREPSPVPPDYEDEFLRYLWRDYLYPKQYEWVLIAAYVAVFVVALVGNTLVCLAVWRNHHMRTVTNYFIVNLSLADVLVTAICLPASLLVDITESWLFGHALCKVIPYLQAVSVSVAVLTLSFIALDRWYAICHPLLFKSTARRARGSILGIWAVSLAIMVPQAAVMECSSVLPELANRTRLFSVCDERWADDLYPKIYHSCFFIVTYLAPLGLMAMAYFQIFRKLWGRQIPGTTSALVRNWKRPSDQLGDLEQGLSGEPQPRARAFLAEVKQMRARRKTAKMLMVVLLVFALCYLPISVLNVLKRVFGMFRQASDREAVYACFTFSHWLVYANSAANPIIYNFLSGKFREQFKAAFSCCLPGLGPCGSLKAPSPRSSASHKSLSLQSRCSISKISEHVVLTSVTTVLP
OX1R antag-2 – OX1R (HCRTR1) antagonists, primary screen, fluorescence, CHO/OX1R cells, Fluo-8 calcium, orexin A; 330,000 tested, 0.43% active; AID 434989, 2010; Orexin/Hypocretin receptor type 1 (Homo sapiens), O43613; Fluo-8 calcium fluorescence; inhibition, % at 5 µM;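 active = inhibition above its plate's threshold, mean inhibition of all tested compounds on the plate plus 3 SD, cut at about 37% in these data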;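 note: 0% = orexin A challenge wells and 100% = SB-334867-A antagonist wells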
CHO parental Ca – ATP-evoked calcium signal inhibitors, parental CHO, primary screen, counter-screen for OX1R antagonist project, cell-based, fluorescence, Fluo-8 calcium dye; parental CHO-K1, ATP-induced calcium, Fluo-8 fluorescence; inhibition, % at 5.6 µM; 330,000 tested, 0.63% active;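 active = inhibition above that plate's mean sample inhibition plus 3 SD, cut at about 26% in these data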;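 note: 0% = ATP-challenged DMSO wells and 100% = DMSO wells without ATP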
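Assay system – parental CHO cells · Reagent – ATP stimulus · Detection – intracellular calcium via Fluo-8 no-wash fluorescent dye · Evaluation – percent inhibition of ATP-evoked calcium rise, normalized to controls · Controls – ATP wells versus no-ATP DMSO wells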
OX1R HTRF confirm – OX1R (HCRTR1) antagonists, confirmation, cell-based, HTRF | inhibition, % at 6.6 µM | OX1R-expressing cells, HTRF antagonist assay | shares compounds with OX1R antag-1 | 1,800 tested, 49% active; in the data active = inhibition above about 55%;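 note: CHO cells expressing OX1R stimulated with orexin A at about EC80; 0% = agonist challenge alone and 100% = reference antagonist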
CHO-K1 HTRF cnt – signal inhibition in parental CHO-K1 cells, counter-screen for OX1R antagonist project, cell-based, HTRF; HTRF counterscreen; inhibition, % at 6.6 µM; shares compounds with OX1R antag-1; 1,800 tested, 48% active; in the data active = inhibition above about 17%;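 note: 0% = agonist challenge with vehicle and 100% = vehicle alone without agonist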
Active calls of the source: *; x = not tested or not shown.

SMILES	CHO-K1 Ca PAM	CHO-K1 Ca antag	CHO-K1 Ca ag	OX1R antag-1	OX1R antag-2	CHO parental Ca	OX1R HTRF confirm	CHO-K1 HTRF cnt
O=C1C(Cl)=C(NCc2cccnc2)C(=O)c2ccccc21	2	-4	14	84*	-2	-5	66*	98*
O=C(c1cn(-c2ccccc2)nc1-c1cccnc1)N1CCCC(C(F)(F)F)C1 (stereo not drawn)	-17	2	0	14	-8	-9	x	x
CC1CN(c2ccc([N+](=O)[O-])nc2)CC(C)O1 (stereo not drawn)	21	-25	1	82*	-5	15	36	47*
CCOC(=O)Cc1csc(SCn2nnc3ccccc3c2=O)n1	11	4	0	20	-21	-23	x	x
O=c1[nH]c2cc([N+](=O)[O-])c(NCCO)c([N+](=O)[O-])c2[nH]1	11	-5	5	124*	-19	-7	89*	96*
COc1cc(/C=C2\SC(=Nc3ccccc3)N(CCc3c[nH]c4ccccc34)C2=O)ccc1OC(C)C(=O)O (stereo not drawn)	15	4	1	19	5	6	x	x
